Laboratory results reported in paper PMC4207554 (Drug Design, Development and Therapy, 2014).

Experiments:
[1] = test system: bone marrow polychromatic erythrocytes; details: 15 mg/kg, similar experiment conditions; cited from earlier work
[2] = test system: BEL-7402 human hepatoma cells; test: BEL-7402 human hepatoma xenograft model; format: in vivo, nude mice
[3] = cited from earlier work
H22 mouse hepatoma cells = test: H22 hepatoma xenograft model; format: in vivo, Kun Ming (KM) mice
In short: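 Kun Ming mice (eight/group) received 2×10^5 H22 hepatoma cells sc in the right armpit. Test compound (5, 15, 45 mg/kg) or adriamycin (2 mg/kg) in HS-15/N,N-dimethylformamide (1:1 v/v) was injected ip. Mice were weighed twice weekly and killed by cervical dislocation, and tumors were weighed. Inhibition (%) = (mean control tumor weight − mean treated)/mean control × 100.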

In the case of COc1cccc2c1C(=O)c1c(O)c3c(c(O)c1C2=O)C[C@@](O)(C(=O)CO)C[C@@H]3O[C@H]1C[C@H](N)[C@H](O)[C@H](C)O1 [ADM, adriamycin], the induction of micronuclei [1] is given as “induce large amounts of micronuclei”, the inhibitory rate ([2]; 2 mg/kg ip, BEL-7402 xenografts) is given as 73.5% and the “inhibition of body weight of mice” value ([2]; BEL7402 xenografts) is given as 33.3%. The “changes in body weights versus vehicle group” value ([2]; BEL-7402 xenografts, 3 weeks) was “significantly reduced”, the “bioavailability after oral administration” value [3] was “poor bioavailability” and the “inhibitory rate of cancer growth” value (H22 mouse hepatoma cells; 2 mg/kg ip) was 51.9%. The “influence on body weights of mice” value (H22 mouse hepatoma cells; H22-bearing mice) was “much more loss of body weight” and the “inhibition of body weight of mice” value (H22 mouse hepatoma cells; H22 xenografts) was 25.1%.
